Test [1] can be described thus: reducers of endogenous Her2 protein level, primary screen, SKBR3 breast tumor cells, AlphaScreen, ATP viability (AID 461;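 active means Her2 level under about 52% in both replicate screens, with viability over 70% of control, limit read from the data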;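 on Her2 level: lower value means less Her2 protein in the cells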;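 on viability: percent of carrier control wells set as 100% viability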). To be noted: 18-24 h, measured here: SKBR3 viability, ATP luminescence, at 10 µM.
In test [2] the target is Receptor tyrosine-protein kinase erbB-2 (Homo sapiens) (UniProt P04626). The test is described as above. As to conditions: 18-24 h, at 10 µM, stronger effect = lower value.
Test [3] can be described thus: SK-BR-3 cell growth inhibitors, pilot screen, 24 h, human (AID 572;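 active means viability at or below 10% of carrier control in both of two separate runs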;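 further: compound exposure lasted between 18 and 24 h rather than exactly 24 h; 100% = carrier-treated control wells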). To be noted: SK-BR-3 viability, CellTiter-Glo luminescence, at 10 µM, stronger effect = lower value.
Test [4] can be described thus: HUVEC growth inhibition – cell-based, human, primary screen (AID 575;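 active means viability at or below 30% in both replicate assays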;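 further: 100% = median of untreated cell wells with 0.1% DMSO on each plate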). To be noted: HUVEC proliferation, CellTiter-Glo luminescence, 72 h; at 10 µM; stronger effect = lower value. The method, boiled down: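 material = primary HUVEC, no more than 12 passages | input = 1250 cells per well | controls = vehicle and MePR control wells | measured by = CTG luminescence | times = 72 h compound incubation | format = collagen-coated 384-well format | read-out = % viability vs DMSO wells | doses = single 10 µM dose, 0.1% DMSO, from 5x medium stock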

Test [5] can be described thus: growth inhibitors of H69AR lung tumor, primary screen, human, duplicate replicates (AID 580;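 active means viability at or under a set limit in both replicates, limit being median viability minus 3 SD, cut at about 48% in these data, passing the limit was not always enough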;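 further: 100% = mean luminescence of untreated wells and 0% = no signal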). As to conditions: H69AR lung tumor cells viability, ATP luminescence, 72 h; at 10 µM; stronger effect = lower value.
The nature of test [6]: reversal of MRP1-mediated doxorubicin resistance, pilot screen, H69AR cells, doxorubicin co-treatment (AID 601;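 active means viability loss from added drug above about 55%, and viability with drug at most 40%, in both replicates, limit read from the data, passing the limit was not always enough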). As to conditions: CellTiter-Glo, 72 h, at 10 µM; for differential viability (reversal): stronger effect = higher value.
Test [7] can be described thus: 384-well plate pilot, post-Golgi transport modulator project, inhibition of yeast transport mutant growth (AID 636; in the data active means inhibition above about 31%). To be noted: absorbance 615 nm, about 18 h, stronger effect = higher value.
Test [8] is described as follows: growth suppression of yeast trafficking mutant, preliminary HTS, modulators of trafficking downstream of Golgi apparatus project, 1536-format plate, OD 615 nm (AID 637). As to conditions: yeast transport mutant growth, absorbance 615 nm, 18 h; stronger effect = higher value.
The mark [9] stands for this setting: H69AR cells + 2 uM doxorubicin, measured here: viability with 2 uM doxorubicin, stronger effect = lower value.
[10] abbreviates: H69AR cells, compound alone cytotoxicity.

Active and inactive are the calls of the source. Unless noted, no stated cut-off is given here; in the data, active means inhibition above about 30%; inactive means the rest.

Sequence of Receptor tyrosine-protein kinase erbB-2 (Homo sapiens) (P04626 whole entry, looked up): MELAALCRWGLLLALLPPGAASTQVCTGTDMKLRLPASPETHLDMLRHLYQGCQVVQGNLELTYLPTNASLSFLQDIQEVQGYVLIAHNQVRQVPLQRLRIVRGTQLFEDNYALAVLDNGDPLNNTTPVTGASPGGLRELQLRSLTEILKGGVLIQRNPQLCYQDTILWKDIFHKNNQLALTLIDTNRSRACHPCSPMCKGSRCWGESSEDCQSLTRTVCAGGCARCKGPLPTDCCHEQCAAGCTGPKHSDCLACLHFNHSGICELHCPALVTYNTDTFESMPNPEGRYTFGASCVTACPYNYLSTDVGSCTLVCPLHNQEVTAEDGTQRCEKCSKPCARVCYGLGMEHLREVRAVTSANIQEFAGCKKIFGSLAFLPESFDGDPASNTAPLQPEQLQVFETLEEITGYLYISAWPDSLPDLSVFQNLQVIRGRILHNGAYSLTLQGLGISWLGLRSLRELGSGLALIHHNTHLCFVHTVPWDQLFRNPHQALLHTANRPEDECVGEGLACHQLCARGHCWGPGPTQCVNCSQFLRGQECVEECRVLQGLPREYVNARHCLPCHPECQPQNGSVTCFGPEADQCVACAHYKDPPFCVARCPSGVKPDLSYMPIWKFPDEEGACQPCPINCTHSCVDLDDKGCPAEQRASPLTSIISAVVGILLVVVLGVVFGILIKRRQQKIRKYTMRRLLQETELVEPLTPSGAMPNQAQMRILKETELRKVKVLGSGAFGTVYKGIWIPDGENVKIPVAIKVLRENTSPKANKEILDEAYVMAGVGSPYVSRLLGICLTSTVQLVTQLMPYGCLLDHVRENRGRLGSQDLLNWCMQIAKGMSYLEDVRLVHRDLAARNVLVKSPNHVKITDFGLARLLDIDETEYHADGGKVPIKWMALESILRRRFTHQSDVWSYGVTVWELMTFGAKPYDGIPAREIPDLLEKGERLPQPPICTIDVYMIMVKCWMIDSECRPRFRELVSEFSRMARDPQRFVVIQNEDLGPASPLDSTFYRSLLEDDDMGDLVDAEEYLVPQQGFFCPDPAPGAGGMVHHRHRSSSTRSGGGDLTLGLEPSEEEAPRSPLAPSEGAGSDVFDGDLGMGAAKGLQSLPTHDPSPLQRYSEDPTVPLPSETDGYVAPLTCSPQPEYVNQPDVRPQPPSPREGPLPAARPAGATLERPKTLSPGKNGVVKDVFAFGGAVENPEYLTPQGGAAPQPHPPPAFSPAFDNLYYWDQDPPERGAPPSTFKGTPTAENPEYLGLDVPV

As for `CN1CCN(S(=O)(=O)c2ccc(Sc3nnc(-c4cccs4)n3-c3ccccc3)nc2)CC1`, the viability in test [1] is 120%; in test [3] it was 120% (inactive); in test [4], 89.4% (inactive); in test [5], 85.7% (inactive); in test [6] (setting [9]), 82.2%; in test [6] (setting [10]) it was 85.7%. Also, the Her2 level in test [2] is 87.5% (inactive). In addition, the differential viability (reversal) in test [6] (H69AR cells + 2 uM doxorubicin) is 3.53% (inactive). Moreover, the values for the inhibition in test [7] and in test [8] were -5.27% (inactive) and -10% (inactive), respectively.
Turning to `O=C(COc1ccccc1Cl)NCc1ccco1`, the viability in test [1] was 89.5%; in test [3], 89.5% (inactive); in test [4], 103% (inactive); in test [5] it was 107% (inactive); in test [6] (setting [9]), 91.6%; in test [6] (setting [10]), 107%. For the same compound, the Her2 level in test [2] was 78.5% (inactive). Moreover, in test [6] (H69AR cells + 2 uM doxorubicin), the differential viability (reversal) is 15.4% (inactive). In addition, the values for the inhibition in test [7] and in test [8] were -0.81% (inactive) and -3.93% (inactive), respectively.
`CCOC(=O)COc1ccc(C2NC(C(=O)O)CS2)cc1` (stereo not given): the viability was 94.5% in test [1]; 94.5% (inactive) in test [3]; 83.4% (inactive) in test [4]; 102% (inactive) in test [5]; 96.3% in test [6] (setting [9]); 102% in test [6] (setting [10]). Moreover, in test [2], the Her2 level is 102% (inactive). In addition, the differential viability (reversal) in test [6] (H69AR cells + 2 uM doxorubicin) is 5.91% (inactive). For the same compound, the inhibition in test [7] is -3.03% (inactive); in test [8], -7.5% (inactive).
`CCCCc1nccn1CCn1ccnc1CCCC`: the viability is 87% in test [1]; 87% (inactive) in test [3]; 97% (inactive) in test [4]; 85.8% (inactive) in test [5]; 86.7% in test [6] (setting [9]); 85.8% in test [6] (setting [10]). The Her2 level in test [2] is 85.5% (inactive). Further, in test [6] (H69AR cells + 2 uM doxorubicin), the differential viability (reversal) is -0.88% (inactive). In addition, the inhibition in test [7] is -3.47% (inactive); in test [8], 1.61% (inactive).
Consider `COc1ccc(S(=O)(=O)N2CCN(CC(=O)Nc3ccc(F)c(F)c3)CC2)cc1`, for which the viability in test [1] was 88.5%; in test [3] it was 88.5% (inactive); in test [4] it was 75.6% (inactive); in test [5], 91.1% (inactive); in test [6] (setting [9]), 93.9%; in test [6] (setting [10]), 91.1%. The Her2 level in test [2] is 86% (inactive). Besides, in test [6] (H69AR cells + 2 uM doxorubicin), the differential viability (reversal) is -2.83% (inactive). Further, the inhibition was -1.73% (inactive) in test [7] and -1.94% (inactive) in test [8].
Regarding `CN=C(Nc1cc(C)nn1-c1ccccc1)c1ccccc1`, the viability was 93% in test [1]; 93% (inactive) in test [3]; 86.6% (inactive) in test [4]; 93.6% (inactive) in test [5]; 97.2% in test [6] (setting [9]); 93.6% in test [6] (setting [10]). Further, in test [2], the Her2 level is 95.5% (inactive). For the same compound, the differential viability (reversal) in test [6] (H69AR cells + 2 uM doxorubicin) is -3.59% (inactive). Besides, the inhibition in test [7] is -2% (inactive); in test [8], -3.55% (inactive).
Consider `C=CCNC(=O)CN(c1cccc(Br)c1)S(C)(=O)=O`, for which the viability in test [1] was 96%; in test [3], 96% (inactive); in test [4], 94.6% (inactive); in test [5] it was 102% (inactive); in test [6] (setting [9]), 91.3%; in test [6] (setting [10]), 102%. In addition, the Her2 level in test [2] is 106% (inactive). In test [6] (H69AR cells + 2 uM doxorubicin), the differential viability (reversal) was 10.9% (inactive). Besides, the inhibition in test [7] was -5.6% (inactive); in test [8] it was 0.16% (inactive).
Turning to `COCCNC(=O)C(C)OC(=O)c1nsc(Cl)c1Cl` (stereo not given), the viability is 103% in test [1]; 103% (inactive) in test [3]; 110% (inactive) in test [4]; 99.3% (inactive) in test [5]; 94.5% in test [6] (setting [9]); 99.3% in test [6] (setting [10]). The Her2 level in test [2] was 108% (inactive). Further, the differential viability (reversal) in test [6] (H69AR cells + 2 uM doxorubicin) is 4.84% (inactive). In addition, the inhibition was -1.08% (inactive) in test [7] and 25.7% (inactive) in test [8].
For the compound `CC(C)(C)c1cc(C(=S)N2CCN(CCO)CC2)cc(C(C)(C)C)c1O`, the viability in test [1] is 123%; in test [3], 123% (inactive); in test [4] it was 94.7% (inactive); in test [5], 96.2% (inactive); in test [6] (setting [9]) it was 78.8%; in test [6] (setting [10]) it was 96.2%. In addition, the Her2 level in test [2] was 86% (inactive). Besides, in test [6] (H69AR cells + 2 uM doxorubicin), the differential viability (reversal) is 17.4% (inactive). Also, the values for the inhibition in test [7] and in test [8] were -6.13% (inactive) and 2.42% (inactive), respectively.
Turning to `O=C(c1cc2n(n1)C(C(F)(F)F)CC(c1ccc(Cl)cc1)N2)N1CCCC1` (stereo not given), the viability in test [1] was 86.5%; in test [3], 86.5% (inactive); in test [4], 82.1% (inactive); in test [5] it was 90.9% (inactive); in test [6] (setting [9]), 91.3%; in test [6] (setting [10]), 90.9%. Besides, the Her2 level in test [2] is 68% (inactive). The differential viability (reversal) in test [6] (H69AR cells + 2 uM doxorubicin) is -0.385% (inactive). In addition, the figures for the inhibition in test [7] and in test [8] were -6.84% (inactive) and 3.17% (inactive), respectively.
For `O=C(c1cccc(C(=O)N2CCN(c3ccccc3)CC2)c1)N1CCN(c2ccccc2)CC1`, the viability in test [1] is 95.5%; in test [3] it was 95.5% (inactive); in test [4] it was 81.3% (inactive); in test [5], 90.7% (inactive); in test [6] (setting [9]) it was 84%; in test [6] (setting [10]) it was 90.7%. The Her2 level in test [2] is 106% (inactive). In addition, in test [6] (H69AR cells + 2 uM doxorubicin), the differential viability (reversal) is 6.69% (inactive). Also, the inhibition was -2.47% (inactive) in test [7] and -0.33% (inactive) in test [8].
As to `Cc1nn(C)cc1NC(=O)CCSc1nc(-c2ccco2)cc(C(F)(F)F)n1`, the viability was 90.5% in test [1]; 90.5% (inactive) in test [3]; 102% (inactive) in test [4]; 87.3% (inactive) in test [5]; 81.9% in test [6] (setting [9]); 87.3% in test [6] (setting [10]). For the same compound, the Her2 level in test [2] is 104% (inactive). Further, the differential viability (reversal) in test [6] (H69AR cells + 2 uM doxorubicin) was 5.31% (inactive). Also, the inhibition in test [7] is -4.4% (inactive); in test [8] it was 23.9% (inactive).
Turning to `CCOc1cc(C(=O)N(C)c2ccccc2)cc(OCC)c1OCC`, the viability in test [1] was 108%; in test [3], 108% (inactive); in test [4], 96.4% (inactive); in test [5], 89.2% (inactive); in test [6] (setting [9]), 90.7%; in test [6] (setting [10]), 89.2%. Besides, the Her2 level in test [2] was 131% (inactive). In test [6] (H69AR cells + 2 uM doxorubicin), the differential viability (reversal) was -1.49% (inactive). The results for the inhibition in test [7] and in test [8] were -5.64% (inactive) and -11.3% (inactive), respectively.
Consider `CCOC(=O)c1[nH]c2ccc(C)cc2c1N=C(C)N(C)C`, for which the viability in test [1] is 100%; in test [3], 100% (inactive); in test [4], 96.5% (inactive); in test [5], 97.7% (inactive); in test [6] (setting [9]), 91.4%; in test [6] (setting [10]), 97.7%. The Her2 level in test [2] is 89% (inactive). In addition, in test [6] (H69AR cells + 2 uM doxorubicin), the differential viability (reversal) is 6.32% (inactive). The inhibition was -0.66% (inactive) in test [7] and -5.32% (inactive) in test [8].
Regarding `CCOc1ccc(S(=O)(=O)n2nc(C)cc2C)c2ccccc12`, the viability in test [1] is 83.5%; in test [3], 83.5% (inactive); in test [4] it was 71.2% (inactive); in test [5] it was 79.7% (inactive); in test [6] (setting [9]) it was 77.6%; in test [6] (setting [10]), 79.7%. Besides, the Her2 level in test [2] is 89.5% (inactive). Moreover, the differential viability (reversal) in test [6] (H69AR cells + 2 uM doxorubicin) is 2.17% (inactive). The inhibition was -1.03% (inactive) in test [7] and 2% (inactive) in test [8].
For `Cn1cnc2c(N3CCCCC3)nccc21`, the viability in test [1] is 116%; in test [3] it was 116% (inactive); in test [4] it was 87.3% (inactive); in test [5] it was 90.5% (inactive); in test [6] (setting [9]) it was 95.7%; in test [6] (setting [10]) it was 90.5%. The Her2 level in test [2] is 104% (inactive). Besides, in test [6] (H69AR cells + 2 uM doxorubicin), the differential viability (reversal) is -5.21% (inactive). In addition, the results for the inhibition in test [7] and in test [8] were -4.16% (inactive) and -1.64% (inactive), respectively.
